{"source": "paper PMC4083586", "about": "(Biotechnology journal, 2011)", "system": "porcine parvovirus (PPV)", "assay": "PPV removal by peptide-resin columns from 7.5% human blood plasma", "type": "binding, porcine parvovirus (PPV) NADL-2 strain", "conditions": "Figure 3B", "summary_of_the_method": "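Peptides on resin at 0.10 mmol/g dry resin with a four-unit ethylene oxide spacer; 0.5 ml settled resin in PBS per column; acetylated control. About 5 log₁₀ (MTT/ml) PPV was pumped at 0.1 ml/min. Fractions of 0.5 ml (one column volume) were titered by MTT assay on PK-13 cells. Clearance over five column volumes was expressed relative to a reference trimer ligand (100%). Duplicates.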"}
{"substance": "YKLKYY", "values": [{"measurement": "PPV clearance of the first five column volumes, ranking among ligands", "result": "highest virus clearance"}]}
